Measured values: ChEMBL document CHEMBL3739417, “Synthesis and biological evaluation of novel 4,5-disubstituted 2H-1,2,3-triazoles as cis-constrained analogues of combretastatin A-4” (2015)

What was measured:
Assay type in all cases: functional
[1] = tested on: U-251; experiment: Growth inhibition of human U251 cells after 48 hrs by sulforhodamine B assay; conditions: U-251, 48 h
Summary of the method: (§1)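 NCI-60 panel screen by SRB assay (Rubinstein method). Percentage growth taken from optical density of SRB colour, read before and 48 hrs after exposure to compound or vehicle control. All analogues first screened at 10^-5 M. Analogues giving 60% growth inhibition at that level in at least eight lines then went to a five-concentration dose-response study.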

[2] = Growth inhibition of human LOXIMVI cells after 48 hrs by sulforhodamine B assay; conditions: LOX IMVI; summary of the method: as §1
[3] = Growth inhibition of human SNB75 cells after 48 hrs by sulforhodamine B assay; conditions: SNB-75, 48 h; summary of the method: as §1
[4] = Growth inhibition of human SF295 cells after 48 hrs by sulforhodamine B assay; conditions: SF-295, 48 h; summary of the method: as §1
[5] = Growth inhibition of human SF268 cells after 48 hrs by sulforhodamine B assay; conditions: SF-268, 48 h; summary of the method: as §1
[6] = Growth inhibition of human SW620 cells after 48 hrs by sulforhodamine B assay; conditions: SW-620, 48 h; summary of the method: as §1
[7] = tested on: KM12; experiment: Growth inhibition of human KM12 cells after 48 hrs by sulforhodamine B assay; conditions: KM12, 48 h; summary of the method: as §1
[8] = tested on: HT-29; experiment: Growth inhibition of human HT-29 cells after 48 hrs by sulforhodamine B assay; conditions: HT-29, 48 h; summary of the method: as §1
[9] = Growth inhibition of human HCT15 cells after 48 hrs by sulforhodamine B assay; conditions: HCT-15, 48 h; summary of the method: as §1
[10] = Growth inhibition of human HCC2998 cells after 48 hrs by sulforhodamine B assay; conditions: HCC 2998, 48 h; summary of the method: as §1
[11] = Growth inhibition of human COLO205 cells after 48 hrs by sulforhodamine B assay; conditions: COLO 205, 48 h; summary of the method: as §1
[12] = tested on: NCI-H460; experiment: Growth inhibition of human NCI-H460 cells after 48 hrs by sulforhodamine B assay; conditions: NCI-H460, 48 h; summary of the method: as §1
[13] = tested on: NCI-H23; experiment: Growth inhibition of human NCI-H23 cells after 48 hrs by sulforhodamine B assay; conditions: NCI-H23, 48 h; summary of the method: as §1
[14] = Growth inhibition of human HOP62 cells after 48 hrs by sulforhodamine B assay; conditions: HOP-62, 48 h; summary of the method: as §1
[15] = tested on: A549; experiment: Growth inhibition of human A549/ATCC cells after 48 hrs by sulforhodamine B assay; conditions: A549, 48 h; summary of the method: as §1
[16] = tested on: SR; experiment: Growth inhibition of human SR cells after 48 hrs by sulforhodamine B assay; summary of the method: as §1
[17] = Growth inhibition of human RPMI8226 cells after 48 hrs by sulforhodamine B assay; conditions: RPMI-8226, 48 h; summary of the method: as §1
[18] = Growth inhibition of human MOLT4 cells after 48 hrs by sulforhodamine B assay; conditions: MOLT-4, 48 h; summary of the method: as §1
[19] = tested on: K562; experiment: Growth inhibition of human K562 cells after 48 hrs by sulforhodamine B assay; conditions: K562, 48 h; summary of the method: as §1
[20] = Growth inhibition of human HL-60(TB) cells after 48 hrs by sulforhodamine B assay; conditions: HL-60, 48 h; summary of the method: as §1
[21] = tested on: CCRF-CEM; experiment: Growth inhibition of human CCRF-CEM cells after 48 hrs by sulforhodamine B assay; summary of the method: as §1
[22] = tested on: MDA-MB-435; experiment: Growth inhibition of human MDA-MB-435 cells after 48 hrs by sulforhodamine B assay; conditions: MDA-MB-435, 48 h
Summary of the method: (§2)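 NCI-60 sulforhodamine B screen. Compounds were first tested at a single dose of 10⁻⁵ M; hits, defined as ≥60% growth inhibition in at least eight lines, went on to a five-concentration dose–response. SRB optical density was read before and 48 h after exposure to compound or vehicle. Percentage growth was calculated from OD.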

[23] = tested on: SK-MEL-2; experiment: Growth inhibition of human SK-MEL-2 cells after 48 hrs by sulforhodamine B assay; conditions: SK-MEL-2, 48 h; summary of the method: as §1
[24] = Growth inhibition of human IGROV1 cells after 48 hrs by sulforhodamine B assay; conditions: IGROV-1, 48 h; summary of the method: as §1
[25] = Growth inhibition of human OVCAR3 cells after 48 hrs by sulforhodamine B assay; conditions: OVCAR-3, 48 h; summary of the method: as §2
[26] = Growth inhibition of human NCI-ADR-RES cells after 48 hrs by sulforhodamine B assay; summary of the method: as §1
[27] = Growth inhibition of human SKOV3 cells after 48 hrs by sulforhodamine B assay; conditions: SK-OV-3, 48 h; summary of the method: as §1
[28] = tested on: 786-0; experiment: Growth inhibition of human 786-0 cells after 48 hrs by sulforhodamine B assay; conditions: 786-0, 48 h; summary of the method: as §1
[29] = tested on: A498; experiment: Growth inhibition of human A498 cells after 48 hrs by sulforhodamine B assay; conditions: A498, 48 h; summary of the method: as §2
[30] = tested on: ACHN; experiment: Growth inhibition of human ACHN cells after 48 hrs by sulforhodamine B assay; summary of the method: as §1
[31] = tested on: CAKI-1; experiment: Growth inhibition of human CAKI-1 cells after 48 hrs by sulforhodamine B assay; conditions: CAKI-1, 48 h; summary of the method: as §1
[32] = Growth inhibition of human UO31 cells after 48 hrs by sulforhodamine B assay; conditions: UO-31, 48 h; summary of the method: as §1
[33] = Growth inhibition of human PC3 cells after 48 hrs by sulforhodamine B assay; conditions: PC-3, 48 h; summary of the method: as §1
[34] = Growth inhibition of human DU145 cells after 48 hrs by sulforhodamine B assay; conditions: DU-145, 48 h; summary of the method: as §1
[35] = tested on: MCF7; experiment: Growth inhibition of human MCF7 cells after 48 hrs by sulforhodamine B assay; conditions: MCF7, 48 h; summary of the method: as §1
[36] = tested on: MDA-MB-231; experiment: Growth inhibition of human MDA-MB-231 cells after 48 hrs by sulforhodamine B assay; conditions: MDA-MB-231, 48 h; summary of the method: as §1
[37] = tested on: MDA-MB-468; experiment: Growth inhibition of human MDA-MB-468 cells after 48 hrs by sulforhodamine B assay; conditions: MDA-MB-468, 48 h; summary of the method: as §1
[38] = read-out: LD50 (the source's name)

**Q.** Which results are given for `COc1cc(-c2n[nH]nc2-c2ccc3ccccc3n2)cc(OC)c1OC`?
**A.** GI50 [1]: 37 nM; CC50 [1, 38]: > 100000 nM; GI50 [2]: 65 nM; CC50 [2, 38]: > 100000 nM; GI50 [3]: 16 nM; CC50 [3, 38]: > 100000 nM; GI50 [4]: 14 nM; CC50 [4, 38]: > 100000 nM; GI50 [5]: 503 nM; CC50 [5, 38]: > 100000 nM; GI50 [6]: 41 nM; LD50 (concentration killing 50% of cells) [6]: > 100 µM; GI50 [7]: 35 nM; LC50 (concentration killing 50% of cells) ([7]; read-out: LD50): > 100000 nM; GI50 [8]: 214 nM; LC50 (concentration killing 50% of cells) ([8]; read-out: LD50): > 100000 nM; GI50 [9]: 37 nM; CC50 [9, 38]: > 100000 nM; GI50 [10]: 230 nM; CC50 [10, 38]: > 100000 nM; GI50 [11]: 228 nM; CC50 [11, 38]: > 100000 nM; GI50 [12]: 38 nM; CC50 [12, 38]: > 100000 nM; GI50 [13]: 65 nM; LC50 (concentration giving 50% cell kill) ([13]; read-out: LD50): > 100000 nM; GI50 [14]: 47 nM; LC50 (concentration killing 50% of cells) ([14]; read-out: LD50): > 100000 nM; GI50 [15]: 54 nM; CC50 [15, 38]: > 100000 nM; GI50 [16]: 21 nM; LC50 (concentration giving 50% net cell kill) ([16]; read-out: LD50): > 100000 nM; GI50 [17]: 37 nM; CC50 [17, 38]: > 100000 nM; GI50 [18]: 68 nM; CC50 [18, 38]: > 100000 nM; GI50 [19]: 26 nM; CC50 [19, 38]: > 100000 nM; GI50 [20]: 30 nM; CC50 [20, 38]: > 100000 nM; GI50 [21]: 37 nM; LC50 (concentration killing 50% of cells) ([21]; read-out: LD50): > 100000 nM; GI50 [22]: < 10 nM; LC50 (concentration killing 50% of cells) ([22]; read-out: LD50): > 100000 nM; GI50 [23]: 27 nM; CC50 [23, 38]: > 100000 nM; GI50 [24]: 65 nM; CC50 [24, 38]: > 100000 nM; GI50 [25]: 11 nM; LC50 (concentration giving 50% net cell kill) ([25]; read-out: LD50): > 100000 nM; GI50 [26]: 23 nM; CC50 [26, 38]: > 100000 nM; GI50 [27]: 75 nM; LC50 (concentration killing 50% of cells) ([27]; read-out: LD50): > 100000 nM; GI50 [28]: 43 nM; LC50 (concentration killing 50% of cells) ([28]; read-out: LD50): > 100000 nM; GI50 [29]: 33 nM; LC50 (50% net cell kill) ([29]; read-out: LD50): > 100000 nM; GI50 [30]: 81 nM; CC50 [30, 38]: > 100000 nM; GI50 [31]: 43 nM; CC50 [31, 38]: > 100000 nM; GI50 [32]: 92 nM; LC50 (concentration killing 50% of cells) ([32]; read-out: LD50): > 100000 nM; GI50 [33]: 46 nM; CC50 [33, 38]: > 100000 nM; GI50 [34]: 27 nM; CC50 [34, 38]: > 100000 nM; GI50 [35]: 27 nM; CC50 [35, 38]: > 100000 nM; GI50 [36]: 94 nM; CC50 [36, 38]: > 100000 nM; GI50 [37]: 35 nM; CC50 [37, 38]: > 100000 nM
